22 compounds from ChEMBL document CHEMBL1149254, “The discovery of orally active triaminotriazine aniline amides as inhibitors of p38 MAP kinase” (J Med Chem, 2004) can be followed below.

For assay [1], the system named is THP-1. The assay is described as follows: Inhibition of LPS-induced TNFalpha production in human THP1 cells by ELISA. Format: functional, cell-based. Put shortly: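 THP-1 cells grown in RPMI 1640 with 10% FBS, 40000 cells/well. Compound or vehicle was added (1% DMSO final), then LPS at 1 μg/mL final. Cells were incubated overnight at 37 °C, 5% CO2. TNF in the supernatant was measured by sandwich ELISA: anti-human TNF capture, biotinylated polyclonal detection, streptavidin-peroxidase read-out.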

For assay [2], the target named is Mitogen-activated protein kinase 14 (Homo sapiens, UniProt Q16539). The assay is described as follows: Inhibition of human p38-alpha expressed in Escherichia coli.
Sequence of Mitogen-activated protein kinase 14 (Q16539 whole entry): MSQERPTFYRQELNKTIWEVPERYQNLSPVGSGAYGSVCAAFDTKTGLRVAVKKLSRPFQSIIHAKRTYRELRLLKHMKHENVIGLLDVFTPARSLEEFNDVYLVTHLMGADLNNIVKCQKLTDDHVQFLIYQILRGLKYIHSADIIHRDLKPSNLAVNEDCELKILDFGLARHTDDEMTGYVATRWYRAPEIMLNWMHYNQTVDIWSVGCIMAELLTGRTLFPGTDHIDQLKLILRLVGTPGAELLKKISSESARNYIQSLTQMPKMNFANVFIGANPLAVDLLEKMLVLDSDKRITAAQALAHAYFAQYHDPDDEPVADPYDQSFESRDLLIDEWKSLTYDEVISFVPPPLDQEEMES

pIC50: −log10 of the molar value.

On to `Cc1ccc(C(N)=O)cc1Nc1nc(N[C@H]2CCNC2)nc(N(C)CC(C)C)n1`, for which the negative logarithm of the IC50 (pIC50) (usually the negative decadic logarithm of the IC50, by convention in mol/L) in assay [1] is 6.49; in assay [2] it was 7.55.
The like results for `Cc1ccc(C(N)=O)cc1Nc1nc(NC[C@@H]2CC[C@H]3C[C@@H]2C3(C)C)nc(N[C@H]2CCNC2)n1` were, in that order, 5.96 and 7.28.
Take `Cc1ccc(C(N)=O)cc1Nc1nc(N[C@H]2CCNC2)nc(N(C)CC(C)c2ccccc2)n1` (stereo partly specified): the pIC50 is 5.59 in assay [1] and 7.08 in assay [2].
On to `COC(=O)c1ccc(C)c(Nc2nc(N[C@H]3CCNC3)nc(N(C)CC(C)(C)C)n2)c1`, for which the values for the negative logarithm of the IC50 (pIC50) in assay [1] and in assay [2] were < 6.60 and 6.46, respectively.
Compound `Cc1ccc(C(N)=O)cc1Nc1nc(N)nc(NC[C@@H]2CC[C@H]3C[C@@H]2C3(C)C)n1` had a pIC50 in assay [2] of 5.23.
On to `Cc1ccc(C(=O)NC(C)C)cc1Nc1nc(N[C@H]2CCNC2)nc(N(C)CC(C)(C)C)n1`, for which the pIC50 in assay [1] was 6.82; in assay [2], 7.29.
Take `Cc1ccc(C(=O)NC2CCCC2)cc1Nc1nc(N[C@H]2CCNC2)nc(N(C)CC(C)(C)C)n1`: the values for the pIC50 in assay [1] and in assay [2] were 6.89 and 7.00, respectively.
Turning to `Cc1ccc(C(=O)NCc2ccccc2)cc1Nc1nc(N[C@H]2CCNC2)nc(N(C)CC(C)(C)C)n1`, the figures for the pIC50 in assay [1] and in assay [2] were 7.07 and 7.19, respectively.
On to `Cc1ccc(C(N)=O)cc1Nc1nc(NC[C@@H]2CC[C@H]3C[C@@H]2C3(C)C)nc(N2CCCN(C)CC2)n1`, for which, in assay [2], the negative-log IC50 (pIC50) was 5.85.
As for `CONC(=O)c1ccc(C)c(Nc2nc(N[C@H]3CCNC3)nc(N(C)CC(C)(C)C)n2)c1`, the pIC50 in assay [1] was 7.80; in assay [2] it was 8.10.
In the case of `Cc1ccc(C(=O)NO)cc1Nc1nc(N[C@H]2CCNC2)nc(N(C)CC(C)(C)C)n1`, the pIC50 in assay [1] is 6.82; in assay [2] it was 7.80.
The like results for `Cc1ccc(C(N)=O)cc1Nc1nc(NCCc2ccc(F)cc2)nc(N[C@H]2CCNC2)n1` were, in that order, < 5.30 and 6.64.
With `CONC(=O)c1ccc(C)c(Nc2nc(N(C)CC(C)(C)C)nc(N3CCN(C)CC3)n2)c1`, the pIC50 in assay [1] is 6.80; in assay [2] it was 7.24.
Turning to `CONC(=O)c1ccc(C)c(Nc2nc(N(C)CC(C)(C)C)nc(N3CCNCC3)n2)c1`, the pIC50 is 6.92 in assay [1] and 7.74 in assay [2].
Turning to `CCNC(=O)c1ccc(C)c(Nc2nc(N[C@H]3CCNC3)nc(N(C)CC(C)(C)C)n2)c1`, the pIC50 in assay [1] was 6.85; in assay [2] it was 7.51.
For `Cc1ccc(C(N)=O)cc1Nc1nc(N[C@H]2CCNC2)nc(N(C)CC2CCCCC2)n1`, the negative-log IC50 (pIC50) in assay [1] is 5.89; in assay [2] it was 6.60.
Regarding `Cc1ccc(C(=O)O)cc1Nc1nc(N(C)CC(C)(C)C)nc(N2CCCN(C)CC2)n1`, the pIC50 in assay [2] was < 6.00.
Consider `CONC(=O)c1ccc(C)c(Nc2nc(N(C)CC(C)(C)C)nc(N3CCCNCC3)n2)c1`, for which the negative logarithm of the IC50 (pIC50) is 6.88 in assay [1] and 7.28 in assay [2].
Consider `Cc1ccc(C(N)=O)cc1Nc1nc(NCC(C)C)nc(N[C@H]2CCNC2)n1`, for which the figures for the pIC50 in assay [1] and in assay [2] were < 5.30 and 7.14, respectively.
On to `Cc1ccc(C(N)=O)cc1Nc1nc(NC[C@@H]2CC[C@H]3C[C@@H]2C3(C)C)nc(N2CCCNCC2)n1`, for which the figures for the negative logarithm of the IC50 (pIC50) in assay [1] and in assay [2] were 5.77 and 5.87, respectively.
The like results for `Cc1ccc(C(N)=O)cc1Nc1nc(N[C@H]2CCNC2)nc(N(C)CC(C)(C)C)n1` were, in that order, 6.78 and 7.62.
For the compound `COCCNC(=O)c1ccc(C)c(Nc2nc(N[C@H]3CCNC3)nc(N(C)CC(C)(C)C)n2)c1`, the pIC50 is 6.17 in assay [1] and 6.58 in assay [2].
